# Experimental data: PubChem BioAssay
# Unmarked numbers belong to inactive results. Records with an inconclusive call do not appear. Active and inactive are the calls of the source.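 Rule for the calls, unless noted: active = cell viability at or below a set limit in both duplicate runs, the limit being the all-compound median minus 4 SD (cut at about 23% in these data, passing the limit was not always enough); inconclusive = no clear call, values can overlap the other calls; inactive = the rest.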
# How the values were obtained:
# [1] = OD615 S. cerevisiae growth inhibition, permissive medium, pilot counter-assay, permissive growth control for S. cerevisiae lifespan shortening project (AID 705;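 active = growth inhibition above 25% in both replicates, a cutoff set 3 SD above the mean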); settings: OD615, 24 h, at 10 µM, stronger effect = higher value
# Procedure, shortened: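 System: engineered DeaD yeast; Medium: permissive raffinose/galactose medium; Compound dosing: 10 µM single dose, 0.25% DMSO; Incubation: 4 h cell pre-growth, 24 h exposure at 30 °C; Technique: OD at 615 nm; Evaluation: growth inhibition from lowered OD615 after 24 h.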
# [2] = Restrictive medium S. cerevisiae growth inhibition, OD615, pilot screen of yeast lifespan reduction project, restrictive growth control (AID 706;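 active = growth inhibition above a set limit, 3 SD over mean compound inhibition, in both replicates, cut at about 43% in these data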;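 note: modified DeaD lifespan yeast strain shifted to restrictive glucose medium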); settings: OD615, 48 h, at 10 µM, stronger effect = higher value
# Procedure, shortened: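 Material: modified S. cerevisiae; buffer or medium: CSMM-D glucose medium; doses: one concentration, 10 µM final, 0.25% DMSO; incubation: 48 h compound exposure at 30 °C; detection: optical density at 615 nm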
# [3] = viability gain of MRP-1-high H69AR cells under doxorubicin, pilot screen, MRP-1 activator project, CellTiter-Glo, duplicate (AID 807;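 active = viability increase at or above a cutoff of the median across tested compounds plus 3 SD, cut at about 8.5% in these data, passing the limit was not always enough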;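 note: compound pretreatment 18-22 h then 72 h combined with doxorubicin; 0% = doxorubicin alone and 100% = vehicle without doxorubicin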); settings: H69AR viability with doxorubicin, CellTiter-Glo luminescence; at 10 µM; stronger effect = higher value
# [4] = growth suppression of beta-catenin knockout HCT116, pilot screen, human colon tumor cells (AID 823); settings: CellTiter-Glo, 60 h, at 10 µM, stronger effect = lower value;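 note: 0% = wells killed by 20 µM Hyamine and 100% = untreated DMSO cell wells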
# [5] = growth suppression of PTEN-deleted HCT116, pilot screen, cell-based, HCT116 clonal line, CellTiter-Glo (AID 824;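 active = viability at or below 27.92% in each of two runs, the all-compound median minus 4 SD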;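 note: 0% = 20 µM Hyamine control and 100% = vehicle cell control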); settings: 60 h, at 10 µM, stronger effect = lower value
# [6] = inhibitors of the yeast RAM network, pilot screen, dse1pr::URA3 reporter, 5-FOA selection (AID 869;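 active = inhibition over a set limit, the all-compound mean plus 3 SD, in both replicate runs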;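 note: 0% = DMSO wells with no growth and 100% = 10 µM 1-NA-PP1 with full growth; RAM network block rescues cells from 5-FOA so hits raise OD615 growth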); settings: S. cerevisiae dse1pr::URA3 5-FOA growth, OD615, 2 d; at 10 µM; stronger effect = higher value; strain carries analog-sensitive mutant Cbk1 kinase
# [7] = RAM signaling pathway blockade in yeast – S. cerevisiae, Pdr1DBD-CYC8 efflux-inhibited sensitized strain, primary screen (AID 1298;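 active = RAM network inhibition above 8.4% in each of two replicates, 3 SD over the compound average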;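 note: 0% = DMSO untreated cells without growth and 100% = 10 µM 1-NA-PP1 full growth; higher means more yeast growth rescued from 5-FOA killing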); settings: S. cerevisiae cbk1-as DSE1-URA3 strain, 5-FOA growth OD615, 2 d; at 50 µM; stronger effect = higher value
SMILES,growth inhibition [1],growth inhibition [2],viability increase [3],viability [4],viability [5],inhibition [6],RAM network inhibition [7]
O=C(Cn1nc(-c2ccc(Cl)cc2)ccc1=O)NCC1CCCO1 (configuration not stated),-1.09%,-10.1%,-1.53%,92.5%,93.8%,1.24%,7.63%
CCc1c(C)sc(NC(=O)c2cc(C3CC3)on2)c1C#N,-7.33%,15%,1.11%,99%,102%,3.36%,-0.84%
Brc1ccc(-c2nnc3sc(CNC4CCCC4)cn23)cc1,0.69%,24.3%,0.19%,106%,107%,1.58%,2.6%
Cc1cccc(C2N(c3ccc(F)cc3)C(=O)C3CCCN32)c1 (configuration not stated),-1.45%,-4.47%,0.04%,98.4%,94.8%,0.71%,3.46%
CCn1c(SCC(=O)NCCOc2ccccc2)nc2ccccc2c1=O,-0.73%,-21.3%,-1.87%,93.8%,92.6%,1.08%,4.35%
CCN1CCN(C(c2ccccc2)c2sc3nc(C)nn3c2O)CC1 (configuration not stated),0.24%,1.3%,-1.49%,102%,101%,1.31%,5.66%
COc1ccc(N(CC(=O)Nc2nccs2)S(=O)(=O)c2c(C)nn(C)c2C)cc1,-18.2%,-6.82%,-3.77%,93%,87.5%,3%,3.8%
O=C1c2oc3ccccc3c(=O)c2C(c2cccc(O)c2)N1c1ccccn1 (configuration not stated),-7.62%,-6.25%,-0.37%,82.2%,79.6%,1.85%,-0.1%
Cn1c(=O)c2c(SCC(=O)NCc3ccco3)nc(CC(C)(C)C)nc2n(C)c1=O,-3.79%,-0.895%,-4.81%,72.5%,70.6%,0.775%,5.97%
Cn1c(=O)c2c(nc(CN3CCOCC3)n2CCc2ccccc2)n(C)c1=O,-8.53%,-15.8%,3.73%,95%,94.7%,1.48%,0.56%
CC(=O)c1c(C)[nH]c(C(=O)N2c3ccccc3CC2C)c1C (configuration not stated),-1.11%,3.09%,-0.41%,92.3%,92.6%,0.755%,3.82%
O=C(CN1CCN(C2CCCCC2)CC1)Nc1ccccc1N1CCCCC1,-12.3%,-31.2%,-4.35%,71.5%,77.7%,0.16%,5.95%
Brc1ccc(-c2nnc(-c3ccccc3Br)o2)cc1,0.385%,-1.09%,-1.12%,87.9%,79.2%,2.09%,11.3%
CC(C)c1nnc(NC(=O)c2ccc(S(=O)(=O)N3CCOCC3)cc2)s1,-15%,-24.1%,-1%,104%,99.3%,2.56%,6.74%
CCN1C(=O)c2ccccc2Sc2ccc(C(=O)NCCN3CCOCC3)cc21,-6.92%,-7.4%,-0.43%,110%,101%,-0.985%,2.02%
Cc1ccc(Cl)cc1N1CCN(C(=O)COc2ccc(S(=O)(=O)NC(C)C)cc2)CC1,4.32%,-7.2%,-4.67%,37.3%,54.8%,1%,6.06%
CC(C)c1cc(NC(=O)CSc2nnc(-c3ccccc3F)n2C)on1,-6.68%,2.08%,0.77%,98%,101%,0.705%,3.69%
COc1cc(NC(=O)c2cc(C(C)C)on2)cc(OC)c1OC,-12.3%,14.9%,-1.85%,95.2%,94.5%,-0.755%,-0.99%

SMILES,growth inhibition [1],growth inhibition [2],viability increase [3],viability [4],viability [5],inhibition [6],RAM network inhibition [7]
Cc1cc(C)c(S(=O)(=O)Nc2ccc(OCC(=O)O)cc2)c(C)c1,-6.34%,-3.2%,-0.81%,93.7%,90.5%,-0.28%,-0.63%
CC(C)n1c(C(O)c2ccc3c(c2)OCO3)nc2ccccc21 (configuration not stated),-1.25%,0.5%,0.4%,94.8%,90.9%,0.905%,2.89%
CC(=O)NCCc1cc2ccc(C)c(C)c2[nH]c1=O,-14.9%,-18.7%,-1.53%,103%,97%,1.05%,0.37%
CCOC(=O)N1CCN(c2ccc3nnnn3n2)CC1,-4.75%,1.97%,0.77%,101%,101%,0.275%,0.43%
CCCC12CN3CC(CCC)(CN(C1)C3C(O)C(O)C(O)CO)C2=O (configuration not stated),4.31%,7.78%,0.62%,99.7%,100%,1.27%,3.47%
Cc1ccc(-c2nc(C#N)c(NCCN3CCCCC3)o2)cc1,12.4%,-1.35%,-3.34%,92.5%,92.5%,1.4%,-1.13%
CC(=O)COC(=O)c1cccc(N2C(=O)C3C4C=CC(C4)C3C2=O)c1 (configuration not stated),-0.62%,8.06%,-1.07%,105%,93.5%,1.27%,0.67%
CCOC(=O)c1cc(NC(=O)NCc2ccco2)c(C)nc1C,-7.98%,-25.8%,-3.46%,105%,99.3%,1.57%,4.38%
CCc1cc2c(=O)c(-c3nc4ccccc4[nH]3)coc2c(CN2CCCC(C)C2)c1O (configuration not stated),-3.79%,12.3%,-0.47%,103%,92.8%,-0.17%,0.56%
CCn1cc(C(=O)NCC(=O)OC)c2cc(OC)c(OC)cc2c1=O,-6.43%,-18.9%,0.9%,105%,104%,0.59%,2.3%
COCCN1C(=O)c2ccccc2C(C(=O)NCCN(C)C)C1c1ccc(F)cc1 (configuration not stated),-15%,-19.9%,-1.59%,92.1%,98.4%,1.89%,2.13%
C(=N\n1cnnc1)/C1CCCCC1,-4.95%,-1.24%,-2.8%,101%,98.4%,0.19%,6.93%
O=S(=O)(NCc1csc(-c2ccccc2)n1)c1ccc(Cl)s1,-17.6%,-16.7%,-0.6%,96.9%,102%,0.21%,5.99%
Clc1ccc(OCc2nnc(-c3ccccc3Br)o2)c(Cl)c1,-11.4%,-17%,-0.17%,95.9%,89.3%,6% (active),14%
COc1ccc2nc(SCc3nc(N)nc(Nc4ccccc4)n3)[nH]c2c1,-8.8%,15.4%,0.65%,67.7%,80.3%,0.72%,6.33%
CCn1cc(SCC(=O)NCc2ccc3c(c2)OCO3)c2ccccc21,-9.14%,-8.28%,-1.84%,97.9%,92.7%,0.495%,3.73%
O=C(CSc1nc2c(cnn2-c2ccc(F)cc2)c(=O)[nH]1)N1CCOCC1,-14.2%,-19.8%,-3.32%,96.7%,91.4%,3.16%,6.85%
COC(=O)CN(c1ccc(C(C)C)cc1)S(=O)(=O)c1c(C)[nH]c(=O)[nH]c1=O,-0.6%,11.3%,-2.38%,88.8%,94.6%,2.21%,2.71%
